According to ChEMBL document CHEMBL3232908, “Guanacastane diterpenoids from the plant endophytic fungus Cercospora sp” (J Nat Prod, 2014):
Calls of active or inactive are those of the source. The rule behind the calls is not given here.

Tests used:
HCT-116 [1] = assay: Induction of autophagy in human HCT116 cells assessed as increase in ratio of LC3-II to actin expression at 2.5 uM after 2 hrs by Western blot analysis relative to control; type: functional
In short: (§1)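 HCT116 colon carcinoma cells were grown in RPMI-1640 with fetal bovine serum and antibiotics, split overnight to 50% confluence, then dosed. Cells were lysed in 50 mM Tris-HCl pH 7.4, 2 mM EDTA, 2 mM EGTA, 1 mM DTT, 1% Triton X-100 and protease inhibitors. SDS-PAGE and PVDF blot used polyclonal anti-LC3, anti-actin and ECL. LC3-II/actin was measured by densitometry, representative of three experiments.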

HCT-116 [2] = assay: Induction of autophagy in human HCT116 cells assessed as increase in ratio of LC3-II to actin expression at 5 uM after 2 hrs by Western blot analysis relative to control; type: functional; in short: as §1
HeLa [3] = assay: Cytotoxicity against human HeLa cells after 48 hrs by MTS assay; type: functional, cell-based
In short: (§2)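 Cells seeded at 2−5 × 10^3 per well by growth rate and allowed to attach overnight. Medium then replaced with medium holding test compound or 0.1% DMSO, made by serial dilution of 100 mM DMSO stocks. Incubated 48 h at 37 °C in humidified 5% CO2. MTS added, 90 min at 37 °C in the dark, absorbance read at 490 nm. Run in triplicate.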

HCT-116 [4] = assay: Induction of autophagy in human HCT116 cells assessed as increase in ratio of LC3-II to actin expression at 10 uM after 2 hrs by Western blot analysis relative to control; type: functional; in short: as §1
HCT-116 [5] = assay: Induction of autophagy in human HCT116 cells transfected with plasmid expressing GFP-LC3 at 10 uM by DAPI staining based fluorescence microscopy; type: functional, cell-based
In short: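 HCT116 cells transfected with a GFP-LC3 plasmid. Transfection was 12 h by the legend and 24 h by the methods. Cells then incubated at 37 °C in RPMI-1640 with test compound or 1/1000 DMSO, fixed and stained with DAPI. GFP-LC3 puncta imaged by confocal fluorescence microscopy.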

MCF7 [6] = assay: Cytotoxicity against human MCF7 cells after 48 hrs by MTS assay; type: functional, cell-based; settings: MCF7, 48 h; in short: as §2
HCT-116 [7] = assay: Induction of autophagy in human HCT116 cells assessed as accrual of membrane vacuoles and autophagosome-like structure with double-membrane sturctures formation at 10 uM after 2 hrs by electron microscopy; type: functional, cell-based
In short: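 HCT116 cells in RPMI-1640 treated 2 h. Cells washed three times with PBS, trypsinized and pelleted. Pellets fixed overnight in 4% paraformaldehyde at 4 °C, postfixed 1 h at room temperature in 1% OsO4 in cacodylate buffer, dehydrated stepwise in ethanol, rinsed in propylene oxide and embedded in Spurr resin. Thin sections examined by transmission electron microscopy.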

[8] = Cytotoxicity against human T24 cells after 48 hrs by MTS assay; type: functional, cell-based; settings: T-24, 48 h; in short: as §2
A549 [9] = assay: Cytotoxicity against human A549 cells after 48 hrs by MTS assay; type: functional, cell-based; settings: A549, 48 h; in short: as §2
HCT-116 [10] = assay: Cytotoxicity against human HCT116 cells after 48 hrs by MTS assay; type: functional, cell-based; settings: HCT-116, 48 h; in short: as §2
A549 [11] = assay: Cytotoxicity against human A549 cells at 50 uM after 48 hrs by MTS assay; type: functional, cell-based; in short: as §2
T-24 = assay: Cytotoxicity against human T24 cells at 50 uM after 48 hrs by MTS assay; type: functional, cell-based; in short: as §2
MCF7 [12] = assay: Cytotoxicity against human MCF7 cells at 50 uM after 48 hrs by MTS assay; type: functional, cell-based; in short: as §2
HCT-116 [13] = assay: Cytotoxicity against human HCT116 cells at 50 uM after 48 hrs by MTS assay; type: functional, cell-based; in short: as §2
HeLa [14] = assay: Cytotoxicity against human HeLa cells at 50 uM after 48 hrs by MTS assay; type: functional, cell-based; in short: as §2

Row | Structure (SMILES) | Ratio (HCT-116 [1]) | Ratio (HCT-116 [2]) | IC50 (HeLa [3]) | Ratio (HCT-116 [4]) | Activity (HCT-116 [5]) | IC50 (MCF7 [6]) | Activity (HCT-116 [7]) | IC50 [8] | IC50 (A549 [9]) | IC50 (HCT-116 [10]) | Activity (A549 [11]) | Activity (T-24) | Activity (MCF7 [12]) | Activity (HCT-116 [13]) | Activity (HeLa [14])
1 | CC(C)C1=C(O)C(=O)C2=CC3=C(CCC4=C5CC6=C(O)C(=O)[C@H](C(C)C)[C@@]6(C)CC[C@]5(C)C[C@@H](O)C4=O)C(=O)[C@H](O)C[C@@]3(C)CC[C@@]21C | 1.2 | 1.3 | 19.3 µM | 1.4 | Active | 46.1 µM | Active | 8.16 µM | 29.7 µM | 21.3 µM |  |  |  |  | 
2 | CC(C)[C@H]1CC(=O)C2=CC3=C(CO)C(=O)C(O)=C[C@@]3(C)CC[C@@]21C |  |  |  |  |  |  |  |  |  |  | inactive | inactive | inactive | inactive | inactive
3 | CC(C)C1=C(O)C(=O)C2=CC3=C(CCC4=C5C=C6C(=O)C(O)=C(C(C)C)[C@@]6(C)CC[C@]5(C)C[C@@H](O)C4=O)C(=O)[C@H](O)C[C@@]3(C)CC[C@@]21C |  |  |  |  |  |  |  |  |  |  | inactive | inactive | inactive | inactive | inactive
4 | CC1=C2C=C3C(=O)C(O)=C([C@H](C)CO)[C@@]3(C)CC[C@]2(C)C[C@@H](O)C1=O |  |  |  |  |  |  |  |  |  |  | inactive | inactive | inactive | inactive | inactive
5 | CC(C)C1=C(O)C(=O)C2=CC3=C(CO)C(=O)[C@H](O)C[C@@]3(C)CC[C@@]21C |  |  |  |  |  |  |  |  |  |  | inactive | inactive | inactive | inactive | inactive
6 | C[C@H](CO)[C@H]1CC(=O)[C@@H]2[C@H]3OCC4=C3[C@@](C)(CCC4=O)CC[C@]12C |  |  |  |  |  |  |  |  |  |  | inactive | inactive | inactive | inactive | inactive
